ChEMBL document CHEMBL1629587, “Discovery of a small-molecule inhibitor of {beta}-1,6-glucan synthesis” (2009)
In brackets after ≈: the same amount, converted by molar mass. Activity calls are given as the source filed them. The rule behind the calls is not given here.

Legend:
Saccharomyces cerevisiae [1] = assay: Fungicidal activity against Saccharomyces cerevisiae AY-10-R4 mutant after 24 hrs by microdilution method; type: functional; conditions: AY-10-R4, 24 h
Kluyveromyces marxianus = assay: Antifungal activity against Candida kefyr ATCC 46764 after 24 hrs by microdilution method; type: functional; conditions: ATCC 46764, 24 h
How it was run: (§1)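 CLSI broth microdilution run at 30°C instead of standard temperature; starting inoculum 1 × 10^3 to 3 × 10^3 cells/ml; DMSO under 1% final. Endpoints: MIC-0 = lowest concentration giving an optically clear well; MIC-2 = 50% drop versus drug-free control in absorbance at 570 nm with alamar blue redox indicator, used because treated cells clump.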

Aspergillus fumigatus = assay: Antifungal activity against Aspergillus fumigatus ATCC 36607 after 24 hrs by microdilution method; type: functional; conditions: ATCC 36607, 24 h; how it was run: as §1
Candida albicans [2] = assay: Inhibition of hyphal elongation of Candida albicans ATCC 24433 at 1 ug/ml after 6 hrs by microscopy; type: functional, organism-based
How it was run: (§2)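 Hyphae induced in HFM-7 medium (Lee's medium also used) on type I collagen-coated wells, drug 0, 1, 4 or 16 μg/ml; static culture at 37°C, viewed by light microscopy after 6 h or 24 h.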

Nakaseomyces glabratus [3] = assay: Antifungal activity against Candida glabrata ATCC 200918 after 24 hrs by microdilution method; type: functional; conditions: ATCC 200918, 24 h; how it was run: as §1
Saccharomyces cerevisiae [4] = assay: Induction of multibudding phenotype in Saccharomyces cerevisiae YPH500 after 18 hrs by microscopy; type: functional, organism-based
How it was run: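 Exponential-phase cells suspended in RPMI 1640 with or without drug (2 μg/ml shown), shaken gently 18 h at 30°C, fixed in 3% glutaraldehyde in 0.1 M phosphate buffer, inspected by inverted light microscopy.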

Nakaseomyces glabratus [5] = assay: Fungistatic activity aganist Candida glabrata IFO0622assessed as growth inhibition at 1 to 16 ug/ml by time-kill study; type: functional, organism-based; conditions: IFO0622
How it was run: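 Exponentially growing cells suspended at 1 × 10^4 cells/ml in RPMI 1640 with or without drug, shaken gently at 30°C; samples taken at 2, 4, 8, 24 and 48 h, diluted and spread on SDA, colonies counted after overnight incubation at 30°C to give viable cell numbers.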

Saccharomyces cerevisiae [6] = assay: […] activity against Saccharomyces cerevisiae AY-10 transformed with empty vector pRS416 after 24 hrs by microdilution method; type: functional; conditions: AY-10, 24 h
Candida parapsilosis = assay: Antifungal activity against Candida parapsilosis IFO1396 after 24 hrs by microdilution method; type: functional; conditions: Lodderomyces parapsilosis, IFO1396, 24 h; how it was run: as §1
Saccharomyces cerevisiae [7] = assay: Fungicidal activity against Saccharomyces cerevisiae AY-10-R15 mutant after 24 hrs by microdilution method; type: functional; conditions: AY-10-R15, 24 h
Trichosporon asahii = assay: Antifungal activity against Trichosporon asahii ATCC 90039 after 24 hrs by microdilution method; type: functional; conditions: ATCC 90039, 24 h; how it was run: as §1
Candida albicans [8] = assay: Inhibition of hyphal elongation of Candida albicans ATCC 24433 at 16 ug/ml after 6 hrs by microscopy; type: functional, organism-based; how it was run: as §2
Aspergillus flavus = assay: Antifungal activity against Aspergillus flavus ATCC 64025 after 24 hrs by microdilution method; type: functional; conditions: ATCC 64025, 24 h; how it was run: as §1
Saccharomyces cerevisiae [9] = assay: Fungicidal activity against Saccharomyces cerevisiae AY-10-R11 mutant after 24 hrs by microdilution method; type: functional; conditions: AY-10-R11, 24 h
Staphylococcus aureus = assay: Antibacterial activity against Staphylococcus aureus 209P; type: functional
Saccharomyces cerevisiae [10] = assay: Fungicidal activity against Saccharomyces cerevisiae CT-2a mutant after 24 hrs by microdilution method; type: functional

In the case of `CCc1c(C)c(C#N)c2nc3ccccc3n2c1NCCN(CC)CC`, the MIC (Saccharomyces cerevisiae [1]) was 8 µg/mL (≈ 22.9 µM), the MIC (Kluyveromyces marxianus) was 2 µg/mL (≈ 5.72 µM) and the MIC50 (Kluyveromyces marxianus) was 1 µg/mL (≈ 2.86 µM). For the same compound, the MIC (Aspergillus fumigatus) was over 32 µg/mL, the MIC50 (Aspergillus fumigatus) was over 32 µg/mL and the inhibition (Candida albicans [2]) was “Active”. For the same compound, the MIC (Nakaseomyces glabratus [3]) was 4 µg/mL (≈ 11.4 µM), the MIC50 (Nakaseomyces glabratus [3]) was 4 µg/mL (≈ 11.4 µM) and the Activity (Saccharomyces cerevisiae [4]) was “Active”. The Activity (Nakaseomyces glabratus [5]) was “Dose-dependent effect”, the MIC (Saccharomyces cerevisiae [6]) was 2 µg/mL (≈ 5.72 µM) and the MIC (Candida parapsilosis) was over 32 µg/mL. It also gave an MIC50 (Candida parapsilosis) of 4 µg/mL (≈ 11.4 µM), an MIC (Saccharomyces cerevisiae [7]) of over 64 µg/mL and an MIC (Trichosporon asahii) of over 32 µg/mL. For the same compound, the MIC50 (Trichosporon asahii) was over 32 µg/mL, the inhibition (Candida albicans [8]) was “Active” and the MIC (Aspergillus flavus) was over 32 µg/mL. For the same compound, the MIC50 (Aspergillus flavus) was over 32 µg/mL, the MIC (Saccharomyces cerevisiae [9]) was 8 µg/mL (≈ 22.9 µM) and the MIC (Staphylococcus aureus) was over 32 µg/mL. It also gave an MIC (Saccharomyces cerevisiae [10]) of over 64 µg/mL.
